Data on 13 compounds can be found in ChEMBL document CHEMBL3045703, “Synthesis and insect antifeedant activity of plumbagin derivatives with the amino acid moiety” (2009).

Holding throughout (type): functional
The test system of assay [1] is Achaea janata. Kind of assay: Antifeedant activity against third instar larvae of Achaea janata in compound treated fresh castor leaves assessed as consumption at 28 +/- 2 degC, relative humidity 65 +/- 5 measured after 6 to 24 hr. In a few lines: (§1)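 No-choice leaf-disk test on castor leaf discs; control discs got solvent only. Prestarved third instar larvae reared on fresh castor leaves at 28 ± 2 °C, RH 65 ± 5, 16:8 light/dark. Consumed area tracked at 6, 12 and 24 h and measured with a leaf area meter. Antifeedant index = (C − T)/(C + T) × 100. 10 sets per concentration, each test run in triplicate; mean ± SD.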

Assay [2] deals with Spodoptera litura. Kind of assay: Antifeedant activity against third-instar larvae of tobacco caterpillar Spodoptera litura in compound treated fresh castor leaves assessed as consumption at 28 +/- 2 degC, relative humidity 65 +/- 5 measured after 6 to 24 hr. In short, it runs like this: as §1
Assay [3] has as its system Spodoptera litura. Briefly: Toxicity in third-instar larvae of tobacco caterpillar Spodoptera litura assessed as mortality at 4 ug/insect measured after 4 to 28 days by topical bioassay.
The subject of assay [4] is Achaea janata. Kind of assay: Toxicity in third instar larvae of Achaea janata assessed as mortality at 4 ug/insect measured after 4 to 28 days by topical bioassay.
For assay [5], the system named is Achaea janata. Briefly: Toxicity in third instar larvae of Achaea janata assessed as mortality at 1 ug/insect measured after 4 to 28 days by topical bioassay.
Assay [6] deals with Spodoptera litura. Kind of assay: Toxicity in third-instar larvae of tobacco caterpillar Spodoptera litura assessed as mortality at 1 ug/insect measured after 4 to 28 days by topical bioassay.
Assay [7] deals with Achaea janata. Kind of assay: Antifeedant activity against third instar larvae of Achaea janata in compound treated fresh castor leaves assessed as consumption at 0.1% measured after 6 to 24 hr. In a few lines:
as §1

Assay [8] has as its system Spodoptera litura. Kind of assay: Antifeedant activity against third-instar larvae of tobacco caterpillar Spodoptera litura in compound treated fresh castor leaves assessed as consumption at 0.1% measured after 6 to 24 hr. In short, it runs like this:
as §1

By mortality is commonly meant the percentage killed. With `COc1cccc2c1C(=O)C(NCCOC(=O)[C@H](CC(C)C)NC(C)=O)=C(C)C2=O`, in the assay with Achaea janata [1], the “antifeedant EC50” value is given as over 500 microg/cm2. In addition, in the assay on Spodoptera litura [2], the “Antifeedant EC50 (leaf-consumption)” value amounted to 466.28 microg/cm2. Also, the results for the mortality in the assay with Spodoptera litura [3] and with Achaea janata [4] were 74.2% and under 20%, respectively.

For the compound `COc1cccc2c1C(=O)C(NCCOC(=O)[C@H](Cc1ccccc1)NC(C)=O)=C(C)C2=O`, in the assay with Achaea janata [1], the “antifeedant EC50” value is 51.96 microg/cm2. Besides, the “Antifeedant EC50 (leaf-consumption)” value with Spodoptera litura [2] was 105.93 microg/cm2. Besides, the mortality in the assay on Spodoptera litura [3] is on record as under 20%; in the assay with Achaea janata [4], 23.4%.

Consider `COc1cccc2c1C(=O)C(NCCOC(=O)[C@@H](NC(C)=O)C(C)C)=C(C)C2=O`, for which the “antifeedant EC50” value in the assay on Achaea janata [1] was determined as 104.59 microg/cm2. Besides, the “Antifeedant EC50 (leaf-consumption)” value with Spodoptera litura [2] was over 500 microg/cm2. Further, the mortality is given as 84.5% with Spodoptera litura [3] and 32.6% with Achaea janata [4].

As for `COc1cccc2c1C(=O)C(NCCOC(=O)[C@H](Cc1ccc(O)cc1)NC(C)=O)=C(C)C2=O`, the “antifeedant EC50” value in the assay with Achaea janata [1] turned out to be 199.45 microg/cm2. Also, the “Antifeedant EC50 (leaf-consumption)” value in the assay with Spodoptera litura [2] stood at 461 microg/cm2. Also, the mortality with Spodoptera litura [3] is under 20%; with Achaea janata [4], 24.6%.

Turning to `COc1cccc2c1C(=O)C(NCCOC(=O)CCCNC(C)=O)=C(C)C2=O`, the “antifeedant EC50” value in the assay on Achaea janata [1] is on record as over 500 microg/cm2. Besides, in the assay on Spodoptera litura [2], the “Antifeedant EC50 (leaf-consumption)” value stood at 247.59 microg/cm2. Besides, the mortality in the assay with Spodoptera litura [3] and with Achaea janata [4] was under 20% throughout.

For `COc1cccc2c1C(=O)C(NCCOC(=O)c1ccc(NC(C)=O)cc1)=C(C)C2=O`, in the assay on Achaea janata [1], the “antifeedant EC50” value was found to be 268.88 microg/cm2. The “Antifeedant EC50 (leaf-consumption)” value with Spodoptera litura [2] was 117.25 microg/cm2. Moreover, the mortality in the assay with Spodoptera litura [3] was 63.8%; with Achaea janata [4], under 20%.

As for `COc1cccc2c1C(=O)C(NCCOC(=O)CNC(C)=O)=C(C)C2=O`, the “antifeedant EC50” value in the assay on Achaea janata [1] was determined as 69.51 microg/cm2. Also, the “Antifeedant EC50 (leaf-consumption)” value with Spodoptera litura [2] stood at 36.87 microg/cm2. Also, the values for the mortality with Spodoptera litura [3] and with Achaea janata [4] were under 20% and 100%, respectively.

Take `COc1cccc2c1C(=O)C(NCCOC(=O)[C@H](C)NC(C)=O)=C(C)C2=O`: in the assay on Achaea janata [1], the “antifeedant EC50” value was 340.63 microg/cm2. Further, the “Antifeedant EC50 (leaf-consumption)” value in the assay on Spodoptera litura [2] is over 500 microg/cm2. In addition, the mortality in the assay on Spodoptera litura [3] and with Achaea janata [4] was under 20% in each case.

Consider `COc1cccc2c1C(=O)C(NCCOC(=O)[C@H](CS)NC(C)=O)=C(C)C2=O`, for which the “antifeedant EC50” value with Achaea janata [1] is over 500 microg/cm2. Also, in the assay on Spodoptera litura [2], the “Antifeedant EC50 (leaf-consumption)” value is given as over 500 microg/cm2. For the same compound, the mortality with Spodoptera litura [3] is listed as 100%; in the assay with Achaea janata [4], under 20%.

As for `COc1cccc2c1C(=O)C(NCCOC(=O)[C@H](CCSC)NC(C)=O)=C(C)C2=O`, the “antifeedant EC50” value in the assay with Achaea janata [1] stood at 37.37 microg/cm2. The “Antifeedant EC50 (leaf-consumption)” value in the assay on Spodoptera litura [2] turned out to be 48.47 microg/cm2. For the same compound, the results for the mortality in the assay with Spodoptera litura [3] and with Achaea janata [4] were under 20% and 100%, respectively.

`CC[C@H](C)[C@H](NC(C)=O)C(=O)OCCNC1=C(C)C(=O)c2cccc(OC)c2C1=O`: the “antifeedant EC50” value in the assay with Achaea janata [1] is reported as 292 microg/cm2. For the same compound, the “Antifeedant EC50 (leaf-consumption)” value in the assay on Spodoptera litura [2] is reported as over 500 microg/cm2. Also, the mortality in the assay on Spodoptera litura [3] and with Achaea janata [4] was under 20% each time.

Turning to `C/C=C(\C)C(=O)O[C@H]1C[C@@H](OC(C)=O)[C@@]2(C(=O)OC)CO[C@H]3[C@@H](O)[C@@](C)([C@]45O[C@@]4(C)[C@@H]4C[C@H]5O[C@@H]5OC=C[C@@]54O)[C@H]4[C@]1(CO[C@]4(O)C(=O)OC)[C@@H]32` [AZADIRACHTIN A], the mortality with Achaea janata [5] is given as 93.6%; in the assay on Spodoptera litura [6], 84%.

On to `CC1=CC(=O)c2c(O)cccc2C1=O` [PLUMBAGIN], for which the Activity is 35.69% in the assay with Achaea janata [7] and 26% with Spodoptera litura [8]. The mortality with Spodoptera litura [3] and in the assay on Achaea janata [4] was under 20% in each case.
